Laboratory results published in publication PMC4656071 (Biochemical pharmacology, 2015).

What was measured:
sEH = conditions: cited from earlier work
[1] = format: in vitro ADME, rat, human; conditions: incubated in vitro without NADPH
CYP3A4 = assay: Recombinant human CYPs incubation, CYP3A4; format: in vitro ADME; conditions: 1 μM AEPU, 20 pmol/ml CYP, 30 min
Summary of the method: (§1)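 Recombinant human CYPs (20 pmol/ml) with 1 μM test compound in 100 mM sodium phosphate pH 7.4, preincubated 5 min at 37 °C. NADPH-generating system added; incubated 0 and 30 min. Stopped with 200 nM internal standard in methanol; LC-MS/MS. Metabolites compared as response-area ratio to internal standard.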

CYP2D6 = assay: Recombinant human CYPs incubation, CYP2D6; format: in vitro ADME; conditions: 1 μM AEPU, 20 pmol/ml CYP, 30 min
Summary of the method: as §1

CYP 3A4 = format: in vitro ADME, human; conditions: 10 uM ketoconazole, 30 min, 37°C
[2] = Blood level-time course of AEPU and its metabolites after oral dosing in mice; format: in vivo, male swiss webster mice
[3] = 5 mg/kg for mouse and rat, 0.3 mg/kg for dog; cited from earlier work
[4] = animal models; cited from earlier work
Human sEH = target: T1, Human sEH (Homo sapiens, UniProt P34913); assay: sEH activity assay; format: biochemical; conditions: fluorescent assay for sEH inhibition, from Table 3 (human and mouse sEH)
T1 sequence (P34913 1-555): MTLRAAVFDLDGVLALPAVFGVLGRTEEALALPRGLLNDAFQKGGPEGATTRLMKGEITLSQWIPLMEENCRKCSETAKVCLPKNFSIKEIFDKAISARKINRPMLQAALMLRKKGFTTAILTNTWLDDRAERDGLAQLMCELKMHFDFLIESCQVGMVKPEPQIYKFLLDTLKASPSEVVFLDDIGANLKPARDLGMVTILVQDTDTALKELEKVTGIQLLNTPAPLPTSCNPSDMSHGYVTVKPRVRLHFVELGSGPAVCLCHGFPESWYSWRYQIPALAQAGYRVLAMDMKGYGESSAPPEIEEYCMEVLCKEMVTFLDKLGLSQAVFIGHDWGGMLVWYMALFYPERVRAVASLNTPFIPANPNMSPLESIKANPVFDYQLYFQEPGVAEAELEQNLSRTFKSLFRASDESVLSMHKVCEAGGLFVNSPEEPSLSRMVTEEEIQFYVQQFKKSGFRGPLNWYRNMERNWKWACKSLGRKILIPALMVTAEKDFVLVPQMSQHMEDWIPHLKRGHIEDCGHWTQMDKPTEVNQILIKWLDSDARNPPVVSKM

[5] = In vivo metabolism study of AEPU, rat urine by LC-MS; design: species or system rat (Sprague Dawley); conditions: rats, oral 10 mg/kg AEPU, urine 24 h after treatment

O=C(O)CCCNC(=O)NC12CC3CC(CC(C3)C1)C2 [4-(3-adamantan-1-yl-ureido)butanoic acid]
inhibitory potency on sEH (in words) (sEH): very weak

CCOCCOCCOCCCCCNC(=O)NC12CC3CC(CC(C3)C1)C2 [AEPU, 1-adamantan-1-yl-3-(5-(2-(2-ethoxyethoxy)ethoxy)pentyl)urea]
metabolite formation in vitro without NADPH [1]: failed to generate metabolites
role of CYP3A4 in the in vitro metabolism of AEPU (CYP3A4): major enzyme
role of CYP2D6 in the in vitro metabolism of AEPU (CYP2D6): minor enzyme
metabolism of AEPU in human liver S9 fraction with ketoconazole (CYP 3A4): ceased
metabolism in vivo (in words) ([2]; oral 10 mg/kg, multiple metabolites observed after 30 minutes): metabolized rapidly
area under curve after oral administration, comparison of species [3]: largest area under curve for dog, and then rat, while under detection limitation for mouse
blood level of AEPU through the whole time course [4]: undetectable

CCOCCOCCOCCCCCNC(=O)NC12CC3CC(CC(O)(C3)C1)C2 [M2]
potency lower compared to AEPU (Human sEH): 30–100 fold

O=C(O)CCNC(=O)NC12CC3CC(CC(C3)C1)C2 [M15, 3-(3-adamantyl-ureido)-propanoic acid]
blood level 6 hours post administration ([2]; oral 10 mg/kg AEPU, mouse whole blood, 6 hours): under the detection limitation
occurrence in rat urine [5]: major metabolite
